From ChEMBL document CHEMBL3804777, “Identification and Preclinical Pharmacology of BMS-986104: A Differentiated S1P1 Receptor Modulator in Clinical Trials” (ACS Med Chem Lett, 2016)
Calls of active or inactive are those of the source. The calls are words filed in the database; no cut-off is given here.

How the values were obtained:
Blood [1] = assay: Drug metabolism in BALB/c mouse blood assessed as formation of phosphate ester metabolite at 10 mg/kg administered through oral gavage after 24 hrs by LC/MS/MS analysis; type: ADME, organism-based; details: in vivo
Procedure, shortened: (§1)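 Mouse PK study: alcohol prodrug given orally at 10 mg/kg, and formation of the phosphate metabolite in blood measured.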

[2] = Drug metabolism in BALB/c mouse whole blood assessed as whole blood phosphate area ratio at 10 uM after 4 hrs by LC/MS/MS analysis; type: ADME, tissue-based
Procedure, shortened: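 Mouse whole blood incubated with the amino-alcohol prodrug; phosphorylated product measured by LC/MS/MS after 4 h to give the relative extent of phosphate ester formation.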

Blood [3] = assay: Drug metabolism in BALB/c mouse blood assessed as formation of phosphate ester metabolite at 10 mg/kg administered through oral gavage after 4 hrs by LC/MS/MS analysis; type: ADME, organism-based; details: in vivo; procedure, shortened: as §1
Mus musculus [4] = assay: Reduction of blood lymphocyte level in BALB/c mouse at 1 mg/kg administered through oral gavage after 24 hrs by hematology analysis; type: functional; set-up: scale not given: the % may be the effect or the level left
Procedure, shortened: (§2)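 Mice given a single oral 1 mg/kg dose; circulating lymphocytes counted 24 h later as the pharmacodynamic marker.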

Mus musculus [5] = assay: Reduction in blood lymphocyte level in BALB/c mouse at 1 mg/kg, po after 24 hrs by hematology analysis; type: functional, organism-based; procedure, shortened: as §2
Mus musculus [6] = assay: Reduction in lymphocyte level in BALB/c mouse assessed as blood lymphocyte level at 0.5 mg/kg, po after 24 hrs by hematology analysis (reference value: 5.13 to 8.02 10^3/mm3); type: functional
Mus musculus [7] = assay: Reduction in lymphocyte level in BALB/c mouse assessed as blood lymphocyte level at 10 mg/kg, po after 24 hrs by hematology analysis (reference value: 5.13 to 8.02 10^3/mm3); type: functional
Mus musculus [8] = assay: Reduction in lymphocyte level in BALB/c mouse assessed as blood lymphocyte level at 30 mg/kg, po after 24 hrs by hematology analysis (reference value: 5.13 to 8.02 10^3/mm3); type: functional
Mus musculus [9] = assay: Pulmonary toxicity in BALB/c mouse assessed as BAL protein levels at 0.5 mg/kg, po after 24 by hematology analysis (reference value: 8.2 to 8.3 mg/dL); type: organism-based; details: in vivo
Mus musculus [10] = assay: Pulmonary toxicity in BALB/c mouse assessed as BAL protein levels at 10 mg/kg, po after 24 by hematology analysis (reference value: 8.2 to 8.3 mg/dL); type: organism-based; details: in vivo
Mus musculus [11] = assay: Pulmonary toxicity in BALB/c mouse assessed as BAL protein levels at 30 mg/kg, po after 24 by hematology analysis (reference value: 8.2 to 8.3 mg/dL); type: organism-based; details: in vivo
[12] = Plasma clearance in mouse at 0.5 mg/kg, iv; type: ADME, organism-based
[13] = Volume of distribution at steady state in mouse at 0.5 mg/kg, iv; type: ADME, organism-based; details: in vivo, read-out: Vdss
[14] = Oral bioavailability in mouse at 1 mg/kg; type: ADME, organism-based; details: in vivo
Mus musculus [15] = assay: Reduction in body weight loss in SCID mouse with CD45RBhiCD4+ T-cell transfer-induced colitis model of inflammatory bowel disease at 1 or 5 mg/kg, po dosed every other day for 5 weeks; type: functional, organism-based
Procedure, shortened: (§3)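 CD45RBhiCD4+ T-cell transfer colitis in mice; oral alternate-day dosing for 5 weeks, compared with vehicle. Read-outs: body weight, colon length, histological colon inflammation and tissue damage, and colon gene expression by RT-PCR (IFN-γ, IL-2, CD4, B220, CD11b, Fcgr4, Ifit1, OASL2).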

Mus musculus [16] = assay: Induction of colon length shortening in SCID mouse with CD45RBhiCD4+ T-cell transfer-induced colitis model of inflammatory bowel disease at 1 or 5 mg/kg, po dosed every other day for 5 weeks; type: functional, organism-based; procedure, shortened: as §3
Mus musculus [17] = assay: Reduction in colon inflammation in SCID mouse with CD45RBhiCD4+ T-cell transfer-induced colitis model of inflammatory bowel disease at 1 or 5 mg/kg, po dosed every other day for 5 weeks by H and E staining method; type: functional, organism-based; procedure, shortened: as §3
Mus musculus [18] = assay: Reduction in colon tissue damage in SCID mouse with CD45RBhiCD4+ T-cell transfer-induced colitis model of inflammatory bowel disease at 1 or 5 mg/kg, po dosed every other day for 5 weeks by H and E staining method; type: functional, organism-based; procedure, shortened: as §3
Mus musculus [19] = assay: Reduction in IL2 gene expression in SCID mouse with CD45RBhiCD4+ T-cell transfer-induced colitis model of inflammatory bowel disease at 1 mg/kg, po dosed daily for 5 weeks by RT-PCR method; type: functional; set-up: scale not given: the % may be the effect or the level left; details: in the assay text read “dosed on alternate days” for “dosed daily”
Mus musculus [20] = assay: Reduction in IFNgamma gene expression in SCID mouse with CD45RBhiCD4+ T-cell transfer-induced colitis model of inflammatory bowel disease at 1 mg/kg, po dosed daily for 5 weeks by RT-PCR method; type: functional; set-up: scale not given: the % may be the effect or the level left; details: in the assay text read “dosed on alternate days” for “dosed daily”
Mus musculus [21] = assay: Reduction in CD11b gene expression in SCID mouse with CD45RBhiCD4+ T-cell transfer-induced colitis model of inflammatory bowel disease at 1 mg/kg, po dosed daily for 5 weeks by RT-PCR method; type: functional; set-up: scale not given: the % may be the effect or the level left; details: in the assay text read “dosed on alternate days” for “dosed daily”
Mus musculus [22] = assay: Reduction in CD4 gene expression in SCID mouse with CD45RBhiCD4+ T-cell transfer-induced colitis model of inflammatory bowel disease at 1 mg/kg, po dosed daily for 5 weeks by RT-PCR method; type: functional; set-up: scale not given: the % may be the effect or the level left; details: in the assay text read “dosed on alternate days” for “dosed daily”
Mus musculus [23] = assay: Reduction in B220 gene expression in SCID mouse with CD45RBhiCD4+ T-cell transfer-induced colitis model of inflammatory bowel disease at 1 mg/kg, po dosed daily for 5 weeks by RT-PCR method; type: functional; set-up: scale not given: the % may be the effect or the level left; details: in the assay text read “dosed on alternate days” for “dosed daily”
Mus musculus [24] = assay: Reduction in Fcgr4 gene expression in SCID mouse with CD45RBhiCD4+ T-cell transfer-induced colitis model of inflammatory bowel disease at 1 mg/kg, po dosed daily for 5 weeks by RT-PCR method; type: functional; set-up: scale not given: the % may be the effect or the level left
Procedure, shortened: (§4)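 CD45RBhiCD4+ T-cell transfer colitis in mice; oral dosing at 1 mg/kg/day for 5 weeks, compared with vehicle. Read-outs: body weight, colon length, and colon gene expression by RT-PCR (IFN-γ, IL-2, CD4, B220, CD11b, Fcgr4, Ifit1, OASL2).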

Mus musculus [25] = assay: Reduction in Ifit1 gene expression in SCID mouse with CD45RBhiCD4+ T-cell transfer-induced colitis model of inflammatory bowel disease at 1 mg/kg, po dosed daily for 5 weeks by RT-PCR method; type: functional; set-up: scale not given: the % may be the effect or the level left; procedure, shortened: as §4
Mus musculus [26] = assay: Reduction in OASL2 gene expression in SCID mouse with CD45RBhiCD4+ T-cell transfer-induced colitis model of inflammatory bowel disease at 1 mg/kg, po dosed daily for 5 weeks by RT-PCR method; type: functional; set-up: scale not given: the % may be the effect or the level left; procedure, shortened: as §4
Blood [27] = assay: Drug metabolism in BALB/c mouse blood assessed as formation of phosphate metabolite at 1 mg/kg administered through oral gavage after 24 hrs by LC/MS/MS analysis; type: ADME, organism-based; details: in vivo
Procedure, shortened: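 Single oral 1 mg/kg dose in mice; phosphate level in blood determined at 24 h postdose.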

Drug metabolism (Blood [1]): 202 nM
Ratio [2]: 0.6
Drug metabolism (Blood [3]): 41 nM
clearance [12]: 20 mL/min/kg
Vd [13]: 60 L/kg
bioavailability [14]: 65%
Drug metabolism (Blood [27]): 27 nM
SMILES: CCCCCC[C@@H]1CCc2cc([C@H]3CC[C@](N)(CO)C3)ccc2C1 [BMS-986104]
Activity (Mus musculus [4]): 88%
Activity (Mus musculus [5]): Active
Activity (Mus musculus [6]): 1.65 ×10³ /mm3
Activity (Mus musculus [7]): 0.51 ×10³ /mm3
Activity (Mus musculus [8]): 0.52 ×10³ /mm3
Activity (Mus musculus [9]): 7.67 mg/dL
Activity (Mus musculus [10]): 8.25 mg/dL
Activity (Mus musculus [11]): 10 mg/dL
inhibition (Mus musculus [15]): Dose-dependent effect
Activity (Mus musculus [16]): Dose-dependent effect
Activity (Mus musculus [17]): Dose-dependent effect
Activity (Mus musculus [18]): Dose-dependent effect
Activity (Mus musculus [19]): 63%
Activity (Mus musculus [20]): 45%
Activity (Mus musculus [21]): 41%
Activity (Mus musculus [22]): 51%
Activity (Mus musculus [23]): 47%
Activity (Mus musculus [24]): 50%
Activity (Mus musculus [25]): 42%
Activity (Mus musculus [26]): 41%
